Key:
Type in all cases: functional
[1] = system: H4; assay: Increase in light chain 3-GFP+ autophagosome vesicle intensity per cell in human H4 cells at 13.2 uM after 24 hrs by high throughput fluorescence microscopy relative to control
Procedure, shortened: (§1)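 H4 cells stably expressing LC3-GFP, seeded in 96-well plates and exposed to compound for 24 h; fixed in 4% paraformaldehyde, nuclei stained with 3 μg/ml DAPI. Automated fluorescence microscopy scored number, size and intensity of LC3-GFP spots; values expressed relative to DMSO-treated wells, rapamycin positive control. Triplicate wells, mean ± SD; experiments repeated three times.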

[2] = system: H4; assay: Decrease in FYVE-RFP+ vesicle intensity per cell in human H4 cells after 2 hrs relative to control; design: concentration or dose not given beside the values
Procedure, shortened: (§2)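 H4 cells stably expressing FYVE-RFP (H4-FYVE), grown in DMEM with 10% FBS, penicillin/streptomycin and 2 mM L-glutamine at 37°C, 5% CO2, seeded in 96-well plates and exposed to compound. Fixed in 4% paraformaldehyde, nuclei stained with 3 μg/ml DAPI, FYVE-RFP+ vesicles quantified by high-throughput fluorescence microscopy against DMSO control. Triplicate wells, mean ± SD.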

[3] = system: H4; assay: Decrease in FYVE-RFP+ vesicle intensity per cell in human H4 cells after 8 hrs relative to control; design: concentration or dose not given beside the values; procedure, shortened: as §2
[4] = system: H4; assay: Increase in long-lived protein degradation in human H4 cells after 1 hr relative to control; design: concentration or dose not given beside the values
[5] = system: H4; assay: Decrease in FYVE-RFP+ vesicle intensity per cell in human H4 cells after 4 hrs relative to control; design: concentration or dose not given beside the values; procedure, shortened: as §2
[6] = system: H4; assay: Increase in long-lived protein degradation in human H4 cells after 24 hrs relative to control; design: concentration or dose not given beside the values
[7] = system: H4; assay: Increase in long-lived protein degradation in human H4 cells after 4 hrs relative to control; design: concentration or dose not given beside the values
[8] = system: H4; assay: Induction of light chain 3-GFP level in human H4 cells at 13.2 uM after 24 hrs by high throughput fluorescence microscopy relative to control
Procedure, shortened: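 H4 cells stably expressing LC3-GFP, kept in DMEM/10% FBS at 37°C, 5% CO2, were seeded in 96-well plates and exposed to compound for 24 h. Cells were then fixed in 4% paraformaldehyde and stained with 3 μg/ml DAPI. Automated fluorescence microscopy scored the number, size and intensity of LC3-GFP spots. Values are percent of DMSO wells, in triplicate, mean ± SD. Rapamycin served as positive control.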

[9] = system: H4; assay: Increase in light chain 3-GFP+ autophagosome vesicle number per cell in human H4 cells at 13.2 uM after 24 hrs by high throughput fluorescence microscopy relative to control; procedure, shortened: as §1
[10] = system: H4; assay: Increase in light chain 3-GFP+ autophagosome vesicle area per cell in human H4 cells at 13.2 uM after 24 hrs by high throughput fluorescence microscopy relative to control; procedure, shortened: as §1
[11] = system: H4; assay: Increase in long-lived protein degradation in human H4 cells after 2 hrs relative to control; design: concentration or dose not given beside the values
[12] = system: H4; assay: Effect on FYVE-RFP+ vesicle intensity per cell in human H4 cells after 4 hrs relative to control; design: concentration or dose not given beside the values; procedure, shortened: as §2
[13] = system: H4; assay: Induction of light chain 3-GFP level in human H4 cells at 5.1 uM after 24 hrs by high throughput fluorescence microscopy relative to control
Procedure, shortened: (§3)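 H4 cells stably expressing LC3-GFP, grown in DMEM with 10% FBS, penicillin/streptomycin and 2 mM L-glutamine at 37°C, 5% CO2. Cells were seeded in 96-well plates and exposed to library compounds at 3–12 μM for 24 h, then fixed in 4% paraformaldehyde and stained with 3 μg/ml DAPI. LC3-GFP spot number, size and intensity were measured by high-throughput fluorescence microscopy and expressed relative to DMSO. Triplicates, mean ± SD.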

[14] = system: H4; assay: Increase in light chain 3-GFP+ autophagosome vesicle intensity per cell in human H4 cells at 5.1 uM after 24 hrs by high throughput fluorescence microscopy relative to control
Procedure, shortened: (§4)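 H4 cells stably expressing LC3-GFP were grown in DMEM with 10% FBS and 2 mM L-glutamine at 37°C, 5% CO2. They were exposed to each compound for 24 h, with DMSO as negative and rapamycin as positive control. Cells were then fixed in 4% paraformaldehyde and stained with 3 μg/ml DAPI. High-throughput fluorescence imaging scored LC3-GFP spot number, size and intensity, expressed relative to DMSO. Mean ± SD of triplicates; experiments repeated three times.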

[15] = system: H4; assay: Effect on FYVE-RFP+ vesicle intensity per cell in human H4 cells after 2 hrs relative to control; design: concentration or dose not given beside the values; procedure, shortened: as §2
[16] = system: H4; assay: Increase in light chain 3-GFP+ autophagosome vesicle number per cell in human H4 cells at 5.1 uM after 24 hrs by high throughput fluorescence microscopy relative to control; procedure, shortened: as §4
[17] = system: H4; assay: Increase in light chain 3-GFP+ autophagosome vesicle area per cell in human H4 cells at 5.1 uM after 24 hrs by high throughput fluorescence microscopy relative to control
Procedure, shortened: (§5)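 H4 cells stably expressing LC3-GFP, seeded in 96-well plates and exposed to compound for 24 h; screening concentrations were 3–12 μM, with rapamycin 0.22 μM and bafilomycin A1 0.40 μM. Cells fixed in 4% paraformaldehyde and stained with 3 μg/ml DAPI. Number, size and intensity of LC3-GFP spots measured by high-throughput fluorescence microscopy and expressed as percent of DMSO-treated wells. Rapamycin was the positive control. Triplicate wells, mean ± SD; experiments repeated three times.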

[18] = system: H4; assay: Effect on FYVE-RFP+ vesicle intensity per cell in human H4 cells after 8 hrs relative to control; design: concentration or dose not given beside the values; procedure, shortened: as §2
[19] = system: H4; assay: Induction of light chain 3-GFP level in human H4 cells at 2.1 uM after 24 hrs by high throughput fluorescence microscopy relative to control
[20] = system: H4; assay: Increase in light chain 3-GFP+ autophagosome vesicle number per cell in human H4 cells at 2.1 uM after 24 hrs by high throughput fluorescence microscopy relative to control; procedure, shortened: as §4
[21] = system: H4; assay: Increase in light chain 3-GFP+ autophagosome vesicle area per cell in human H4 cells at 2.1 uM after 24 hrs by high throughput fluorescence microscopy relative to control
[22] = system: H4; assay: Increase in light chain 3-GFP+ autophagosome vesicle intensity per cell in human H4 cells at 2.1 uM after 24 hrs by high throughput fluorescence microscopy relative to control
[23] = system: H4; assay: Increase in light chain 3-GFP+ autophagosome vesicle intensity per cell in human H4 cells at 9.0 uM after 24 hrs by high throughput fluorescence microscopy relative to control; procedure, shortened: as §4
[24] = system: H4; assay: Increase in light chain 3-GFP+ autophagosome vesicle number per cell in human H4 cells at 9.0 uM after 24 hrs by high throughput fluorescence microscopy relative to control; procedure, shortened: as §3
[25] = system: H4; assay: Increase in light chain 3-GFP+ autophagosome vesicle area per cell in human H4 cells at 9.0 uM after 24 hrs by high throughput fluorescence microscopy relative to control; procedure, shortened: as §5
[26] = system: H4; assay: Induction of light chain 3-GFP level in human H4 cells at 9.0 uM after 24 hrs by high throughput fluorescence microscopy relative to control; procedure, shortened: as §3

| Structure (SMILES) | Activity [2] [%] | Activity [3] [%] | Activity [4] [%] | Activity [5] [%] | Activity [6] [%] | Activity [7] [%] | Activity [11] [%] | Activity [12] [%] | Activity [15] [%] | Activity [18] [%] | further results |
| --- | --- | --- | --- | --- | --- | --- | --- | --- | --- | --- | --- |
| O[C@H]1[C@H](O)[C@@H](O)CN2CC[C@H](O)[C@H]12 [CASTANOSPERMINE] | 37.35 | 36.45 | 83.53 | 40.02 | 85.6 | 88.75 | 84.26 | – | – | – | Activity [1]: 171.2%; Activity [8]: 157.35%; Activity [9]: 156.81%; Activity [10]: 174.29% |
| CC[C@H](C)[C@H](NS(=O)(=O)c1cccc2ccccc12)C(=O)N[C@H](C=O)Cc1c[nH]c2ccccc12 | – | – | 134.83 | – | 9.4 | 117.24 | 136.94 | 64.1 | 89.37 | 62.34 | Activity [13]: 124.74%; Activity [14]: 199.27%; Activity [16]: 151.1%; Activity [17]: 172.38% |
| C/C=C/C[C@@H](C)[C@@H](O)[C@H]1C(=O)N[C@@H](CC)C(=O)N(C)CC(=O)N(C)[C@@H](CC(C)C)C(=O)N[C@@H](C(C)C)C(=O)N(C)[C@@H](CC(C)C)C(=O)N[C@@H](C)C(=O)N[C@H](C)C(=O)N(C)[C@@H](CC(C)C)C(=O)N(C)[C@@H](CC(C)C)C(=O)N(C)[C@@H](C(C)C)C(=O)N1C [CYCLOSPORINE] | – | – | 114.15 | – | 104.28 | 101.74 | 117.39 | 71.69 | 73.62 | 55.82 | Activity [19]: 159.64%; Activity [20]: 155.88%; Activity [21]: 181.14%; Activity [22]: 178.79% |
| O=C(Nc1ccccc1)c1cc([N+](=O)[O-])ccc1Cl | 40.32 | 29.9 | 106.33 | 44.5 | 89.29 | 93.22 | 87.58 | – | – | – | Activity [23]: 166.91%; Activity [24]: 128.11%; Activity [25]: 137.98%; Activity [26]: 105.38% |
